Laboratory results published in PMC5126733 (Journal of medicinal chemistry, 2015).
Blank lines part the entries; values can stand above or below the molecule they belong to.

Experiments:
[1] = biological target: T1, recombinant human aromatase (CYP19) (Homo sapiens, UniProt P11511); experiment: Inhibition of recombinant human aromatase; assay type: biochemical; conditions: ratio of aromatase IC50 values vs compound 7
T1 sequence (P11511 1-503): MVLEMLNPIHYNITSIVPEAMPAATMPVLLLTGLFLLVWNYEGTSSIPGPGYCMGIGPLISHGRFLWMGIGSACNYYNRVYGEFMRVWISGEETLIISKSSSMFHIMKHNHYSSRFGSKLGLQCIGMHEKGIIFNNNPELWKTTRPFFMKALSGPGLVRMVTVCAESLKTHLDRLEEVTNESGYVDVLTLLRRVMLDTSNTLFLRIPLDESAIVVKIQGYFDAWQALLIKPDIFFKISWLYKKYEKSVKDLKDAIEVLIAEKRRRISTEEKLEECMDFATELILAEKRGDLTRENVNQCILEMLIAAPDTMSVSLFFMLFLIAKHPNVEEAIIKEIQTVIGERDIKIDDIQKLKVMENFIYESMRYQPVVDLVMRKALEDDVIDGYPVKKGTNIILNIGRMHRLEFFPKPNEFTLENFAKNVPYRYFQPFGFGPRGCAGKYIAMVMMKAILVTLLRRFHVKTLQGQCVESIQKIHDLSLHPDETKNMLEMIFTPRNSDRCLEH

[2] = test system: progesterone receptor (PGR) mRNA expression in MCF-7 human breast cancer cells; experiment: Antagonism of β-estradiol; assay type: cell-based; conditions: MCF-7 cells, 1 μM compound, 10 nM E2, 24 h
Outline: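 MCF-7 cells were grown in MEM with 10% FBS at 37 °C in 5% CO2, then preconditioned 72 h in charcoal-stripped FBS. They were treated 24 h with 1 μM test compound, vehicle (0.1% methanol) or a positive-control antiestrogen, all with 10 nM E2. PGR mRNA was measured by TaqMan RT-qPCR (40 cycles), normalized to GAPDH by 2−ΔΔCt, and expressed as % of E2-stimulated expression.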

[3] = test system: postmenopausal women with breast cancer; conditions: five-year ATAC trial, anastrozole alone compared to tamoxifen alone; cited from earlier work
[4] = combination arm (with tamoxifen) of the ATAC trial; cited from earlier work
[5] = biological target: T2, recombinant human ER-α (Homo sapiens, UniProt P03372); conditions: at 100 μM compound; compound 7; cited from earlier work
T2 sequence (P03372 1-595): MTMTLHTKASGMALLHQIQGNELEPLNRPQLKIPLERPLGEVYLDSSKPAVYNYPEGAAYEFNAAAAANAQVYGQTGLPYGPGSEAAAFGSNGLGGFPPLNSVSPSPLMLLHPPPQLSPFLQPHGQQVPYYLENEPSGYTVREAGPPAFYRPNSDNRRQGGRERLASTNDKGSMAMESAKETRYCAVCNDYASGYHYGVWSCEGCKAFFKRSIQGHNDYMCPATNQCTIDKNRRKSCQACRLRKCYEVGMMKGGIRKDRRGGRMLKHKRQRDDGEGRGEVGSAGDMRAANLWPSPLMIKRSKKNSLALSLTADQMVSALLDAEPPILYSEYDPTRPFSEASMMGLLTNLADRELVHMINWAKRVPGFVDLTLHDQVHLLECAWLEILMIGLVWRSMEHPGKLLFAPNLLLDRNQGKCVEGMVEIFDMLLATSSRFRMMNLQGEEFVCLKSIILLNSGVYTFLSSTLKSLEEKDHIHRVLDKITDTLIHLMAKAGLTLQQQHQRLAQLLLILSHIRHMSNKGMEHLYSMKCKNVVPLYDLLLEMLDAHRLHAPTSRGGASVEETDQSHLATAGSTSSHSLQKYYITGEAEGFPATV

[6] = test system: ER in MCF-7-2a cells; conditions: cited from earlier work

fold improvement in aromatase inhibitory activity compared with 7 [1]: > 5000 fold
Molecule: Oc1ccc(C(=C(Cn2ccnc2)c2ccccc2)c2ccc(O)cc2)cc1 [Compound 12, 4,4'-(3-(1H-Imidazol-1-yl)-2-phenylprop-1-ene-1,1-diyl)diphenol]
PGR mRNA expression level in the presence of 10 nM E2 (E2 alone = 100%) [2]: 26-31%

Molecule: Nc1ccc(C(Cn2ccnc2)=C(c2ccc(O)cc2)c2ccc(O)cc2)cc1 [Compound 26, 4,4'-(2-(4-Aminophenyl)-3-(1H-imidazol-1-yl)prop-1-ene-1,1-diyl)diphenol]
PGR mRNA expression level in the presence of 10 nM E2 (E2 alone = 100%) [2]: 26-31%

Molecule: CC(C)(C#N)c1cc(Cn2cncn2)cc(C(C)(C)C#N)c1 [anastrozole]
improvement of disease-free survival [3]: 13%
reduction in occurrence of contralateral breast cancer [3]: 42%
reduction in risk of distant metastasis [3]: 14%
reduction in the time-to-recurrence [3]: 21%
lowering of serum concentration of anastrozole in the combination arm [4]: 27%

Molecule: Oc1ccc(C(Cn2ccnc2)=C(c2ccc(O)cc2)c2ccc(O)cc2)cc1 [Compound 18a, 4,4',4”-(3-(1H-Imidazol-1-yl)prop-1-ene-1,1,2-triyl)triphenol]
PGR mRNA expression level in the presence of 10 nM E2 (E2 alone = 100%) [2]: 26-31%

Molecule: Endoxifen
PGR mRNA expression level in the presence of 10 nM E2 (E2 alone = 100%) [2]: 10%

Molecule: CCC(=C(c1ccc(O)cc1)c1ccc(O)cc1)c1ccccc1 [Compound 7]
ER-α percent competition [5]: 80% competition
ER antagonist/agonist character [6]: good ER antagonist without significant agonistic side effects

Molecule: Oc1ccc(C(=C(Cn2ccnc2)c2ccc(O)c(F)c2)c2ccc(O)cc2)cc1 [Compound 18b, 4,4'-(2-(3-Fluoro-4-hydroxyphenyl)-3-(1H-imidazol-1-yl)prop-1-ene-1,1-diyl)diphenol]
PGR mRNA expression level in the presence of 10 nM E2 (E2 alone = 100%) [2]: 26-31%
